Results: ChEMBL document CHEMBL3804769, “Antibacterial Diamines Targeting Bacterial Membranes” (J Med Chem, 2016)
Activity calls are given as the source filed them. No cut-off for these calls is given here.

Tests used:
[1] = test system: Pseudomonas aeruginosa; test: Antibacterial activity against Pseudomonas aeruginosa PAO1 ATCC 47085 in exponential-phase assessed as cytoplasmic membrane depolarization at 1 to 4 times MIC99 by fluorescent probe DiSC3-5 based fluorophotometric analysis; format: functional, organism-based
Method in brief: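 Log-phase cells (OD600 ~0.7) washed and resuspended to OD600 0.05 in 5 mM HEPES pH 7.2 with 5 mM glucose and 100 mM KCl. Loaded with 0.4 μM DiSC3-5 in the dark until fluorescence fell stably by about 90%. Compound added at 4× or 1× MIC99 and fluorescence recorded continuously at 25 °C (ex 622/em 670 nm). 2,4-Dinitrophenol as positive control. Three independent experiments.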

[2] = test system: Pseudomonas aeruginosa; test: Bactericidal activity against Pseudomonas aeruginosa PAO1 ATCC 47085 in exponential-phase assessed as reduction in bacterial burden at 4 times MIC99 upto 6 hrs by time-kill assay; format: functional
Method in brief: (§1)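 Overnight cultures washed and resuspended in PBS, then diluted 100-fold into LB (exponential-phase model) or into 1% PBS (stationary-phase model). Test agent added at 4× MIC99. Incubated at 37 °C with shaking at 200 rpm. CFU counted on LB agar at 0, 2, 4 and 6 h.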

[3] = Selectivity index, ratio of CC50 for HEK293T/17 cells to MIC99 for Staphylococcus aureus RN4220 ATCC 35556; format: toxicity, cell-based; settings: human, read-out: Selectivity Index
Method in brief: (§2)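 CC50: HEK293T/17 or A549 cells seeded at 10⁴ per well in DMEM with 10% FBS at 37 °C, 5% CO2. After 24 h, wells PBS-washed and serially diluted compound applied for 48 h, with viability read by MTS and CC50 taken by nonlinear regression. MIC99 by CLSI broth microdilution, overnight at 37 °C without shaking, from three independent tests. SI = CC50/MIC99.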

[4] = test system: Staphylococcus aureus; test: Potentiation of kanamycin-induced antibacterial activity against Staphylococcus aureus RN4220 ATCC 35556 assessed as reduction in kanamycin MIC99 at 0.5 times MIC99 after 24 hrs by checkerboard assay relative to control; format: functional
Method in brief: (§3)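 Checkerboard assay: compound serially diluted along one axis of a 96-well plate and antibiotic along the other, in LB. Each well inoculated with 2 × 10⁴ CFU and incubated 24 h at 37 °C. ΣFIC = FIC A + FIC B, where each FIC is the combination MIC99 divided by the MIC99 of that drug alone.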

[5] = test system: Pseudomonas aeruginosa; test: Bactericidal activity against Pseudomonas aeruginosa PAO1 ATCC 47085 assessed as reduction in bacterial burden at 0.5 times MIC99 after 3 to 24 hrs by time kill assay in presence of 0.5 times MIC99 of kanamycin relative to control; format: functional, organism-based
Method in brief: (§4)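 Combination time-kill in LB at 1 × 10⁶ CFU/mL starting inoculum. Arms were compound or kanamycin alone at 1× and 0.5× MIC99, and the two combined at 0.5× MIC99 each. Incubated at 37 °C with shaking at 300 rpm. Viable counts taken by dilution and plating on LB agar at 0, 3, 6 and 24 h.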

[6] = test system: Pseudomonas aeruginosa; test: Antibacterial activity against Pseudomonas aeruginosa PAO1 ATCC 47085 at 0.5 times MIC99 after 24 hrs by checkerboard assay in presence of kanamycin; format: functional; method in brief: as §3
[7] = test system: Pseudomonas aeruginosa; test: Antibacterial activity against Pseudomonas aeruginosa PAO1 ATCC 47085 in early exponential-phase assessed as membrane damage at 2 times MIC99 after 15 mins by transmission electron microscopy; format: functional, organism-based
Method in brief: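 Cells grown in LB to early exponential phase (OD600 ~0.4). Exposed to 2× MIC99 for 15–60 min, washed twice in phosphate buffer, fixed in 2.5% glutaraldehyde, then imaged by transmission electron microscopy.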

[8] = test system: Staphylococcus aureus; test: Bactericidal activity against Staphylococcus aureus RN4220 ATCC 35556 in exponential-phase assessed as reduction in bacterial burden at 4 times MIC99 after 2 to 6 hrs by time-kill assay; format: functional, organism-based; method in brief: as §1
[9] = Cytotoxicity against HEK293T/17 cells after 48 hrs by MTS conversion assay; format: cell-based, HEK-293T; settings: human
Method in brief: (§5)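 HEK293T/17 and A549 cells maintained in DMEM with 10% FBS at 37 °C, 5% CO2. Seeded at 10⁴ cells per well; after 24 h, washed with PBS and exposed to serially diluted compound for 48 h. Viability read by MTS conversion. CC50 obtained by nonlinear regression.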

[10] = test system: Caenorhabditis elegans; test: Toxicity in adult L4/juvenile L1 stages of Caenorhabditis elegans N2 assessed as effect on egg development at 64 ug/ml incubated for 96 hrs measured every 12 hrs; format: organism-based; settings: in vivo
Method in brief: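 C. elegans N2 maintained on NGM agar at 22 °C. Compound mixed into molten NGM agar at 64 μg/mL. L4 adults, L1 juveniles and synchronized eggs transferred onto test plates and kept 96 h at 22 °C. Checked every 12 h for death, development and egg production. Gentamicin and […] as controls.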

[11] = test system: Pseudomonas aeruginosa; test: Antibacterial activity against Pseudomonas aeruginosa PAO1 ATCC 47085 incubated overnight by microbroth dilution method; format: functional
Method in brief: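 Bacteria grown in LB medium. CLSI microbroth dilution in 96-well plates, overnight at 37 °C without shaking. MIC99 taken as the lowest concentration giving complete growth inhibition. Three independent determinations, reported as mean ± SD.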

[12] = test system: Pseudomonas aeruginosa; test: Bactericidal activity against Pseudomonas aeruginosa PAO1 ATCC 47085 in stationary-phase assessed as reduction in bacterial burden at 4 times MIC99 after 4 hrs by time-kill assay; format: functional, organism-based; method in brief: as §1
[13] = test system: Pseudomonas aeruginosa; test: Antibacterial activity against Pseudomonas aeruginosa PAO1 ATCC 47085 at 0.5 times MIC99 after 24 hrs by checkerboard assay in presence of norfloxacin; format: functional; method in brief: as §3
[14] = Selectivity index, ratio of CC50 for human A549 cells to MIC99 for Staphylococcus aureus RN4220 ATCC 35556; format: toxicity, cell-based; settings: read-out: Selectivity Index; method in brief: as §2
[15] = test system: Pseudomonas aeruginosa; test: Bactericidal activity against Pseudomonas aeruginosa PAO1 ATCC 47085 assessed as reduction in bacterial burden at 4 times MIC99; format: functional
[16] = test system: Pseudomonas aeruginosa; test: Antibiofilm activity against Pseudomonas aeruginosa PAO1 ATCC 47085 assessed as dispersal of formed biofilm after 24 hrs by crystal violet staining-based spectrophotometry; format: functional, organism-based
Method in brief: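 Biofilms first grown 24 h on peg lids without compound, then washed. Pegs transferred into serially diluted compound in 10% LB-PBS and incubated a further 24 h at 37 °C. Remaining biofilm stained with crystal violet, eluted in ethanol and read at 600 nm. 300 μM EDTA as positive control for dispersal.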

[17] = test system: Pseudomonas aeruginosa; test: Antibacterial activity against Pseudomonas aeruginosa PAO1 ATCC 47085 at 0.5 times MIC99 after 24 hrs by checkerboard assay in presence of ampicillin; format: functional; method in brief: as §3
[18] = test system: Staphylococcus aureus; test: Bactericidal activity against Staphylococcus aureus RN4220 ATCC 35556 assessed as reduction in bacterial burden at 0.5 times MIC99 after 3 to 24 hrs by time kill assay in presence of 0.5 times MIC99 of kanamycin relative to control; format: functional; method in brief: as §4
[19] = test system: Staphylococcus aureus; test: Antibacterial activity against methicillin-resistant Staphylococcus aureus clinical isolate 20467BA SPA type 59 after 24 hrs by microbroth dilution method; format: functional
Method in brief: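 MRSA isolates from ICU surfaces, stored at −80 °C and grown in Mueller-Hinton broth. Overnight cultures diluted and added to serially diluted compound at ~10⁵ CFU/mL, broth microdilution. Plates incubated 24 h at 37 °C, growth read as absorbance at 620 nm. MIC99 taken as the lowest concentration giving complete growth inhibition.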

[20] = Cytotoxicity against human A549 cells after 48 hrs by MTS conversion assay; format: cell-based; method in brief: as §5

For `Cl.Cl.S=C(NCCCNCCCCCNCCCNC(=S)NCC(c1ccccc1)c1ccccc1)NCC(c1ccccc1)c1ccccc1`, the Activity [1] was “Active”, the Activity [2] was 4 deltalog10CFU/ml and the selectivity ratio [3] was 16. For the same compound, the “fold change (FC)” value [4] was 8, the Activity [5] was “Active” and the “fractional inhibitory concentration index (FICI)” value [6] was 0.75. For the same compound, the Activity [7] was “Active”, the Activity [8] was “Active” and the CC50 at 48 h [9] was 32 µg/mL. The Activity [10] was “Non-toxic”, the MIC99 [11] was 8 µg/mL and the Activity [12] was “Active”. The “fractional inhibitory concentration index (FICI)” value [13] was 0.75, the selectivity ratio [14] was 32 and the Activity [15] was greater than 2 deltalog10CFU/ml. For the same compound, the Activity [16] was “Active”, the “fractional inhibitory concentration index (FICI)” value [17] was 2 and the Activity [18] was greater than 2 deltalog10CFU/ml. The MIC99 [19] was 1 µg/mL and the CC50 at 48 h [20] was 64 µg/mL.
